The target of one assay is T1, R24M PTP1B (Homo sapiens, UniProt P18031, R24M).
T1 sequence (P18031 1-321 R24M): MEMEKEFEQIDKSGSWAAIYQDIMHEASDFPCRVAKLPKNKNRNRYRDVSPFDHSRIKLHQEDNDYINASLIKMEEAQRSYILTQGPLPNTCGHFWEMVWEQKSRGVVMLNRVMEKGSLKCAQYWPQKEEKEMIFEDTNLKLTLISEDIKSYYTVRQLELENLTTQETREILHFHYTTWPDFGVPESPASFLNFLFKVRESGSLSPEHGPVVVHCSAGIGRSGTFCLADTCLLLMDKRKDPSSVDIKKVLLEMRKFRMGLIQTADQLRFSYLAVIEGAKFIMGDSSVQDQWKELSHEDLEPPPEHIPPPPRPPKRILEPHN
In words: PTP assay, R24M PTP1B. It counts as biochemical. The method, boiled down: (§1)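 E. coli-expressed catalytic domains were used: wild-type, R24M or R47E PTP1B (aa 1–321), and SHP-1 (aa 205–595). Reactions started with PTP (0.5–20000 nM final) and dephosphorylation was monitored continuously at 282 nm. kcat, KM and kcat/KM came from initial-rate fits (Michaelis–Menten, or V = kcat[E][S]/KM when KM >> [S]) or from fits of progress curves.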

A further assay has as its target T2, PTPD1 (Homo sapiens, UniProt Q16825).
T2 sequence (Q16825 875-1174): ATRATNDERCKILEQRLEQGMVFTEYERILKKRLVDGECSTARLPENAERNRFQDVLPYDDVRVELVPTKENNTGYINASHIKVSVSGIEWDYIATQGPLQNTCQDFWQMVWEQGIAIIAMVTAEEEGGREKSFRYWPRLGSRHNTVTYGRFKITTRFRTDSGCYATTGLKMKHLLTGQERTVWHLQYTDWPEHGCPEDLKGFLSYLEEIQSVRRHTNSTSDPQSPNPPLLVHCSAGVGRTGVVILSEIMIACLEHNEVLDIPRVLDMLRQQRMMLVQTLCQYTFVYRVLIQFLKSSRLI
In words: Pre-steady-state. It counts as biochemical. As to conditions: 25 °C; initial phase not resolved, too fast for the instrument.

The target in the next assay is T3, R47E PTP1B (Homo sapiens, UniProt P18031, R47E).
T3 sequence (P18031 1-321 R47E): T1 sequence (P18031 1-321 R24M) with M24R, R47E
Kind of assay: PTP assay, R47E PTP1B. It counts as biochemical. The essentials: as §1

The next assay deals with T4, PTP1B (Homo sapiens, UniProt P18031).
T4 sequence (P18031 1-321): T1 sequence (P18031 1-321 R24M) with M24R
In words: PTP assay, wild-type PTP1B. As to conditions: WT PTP1B aa 1–321; pH 7.4. It counts as biochemical. The essentials: as §1

Assay [1] concerns the target T5, R24M PTP1B catalytic domain (amino acids 1-321) (human) (UniProt P18031).
T5 sequence: T1 sequence (P18031 1-321 R24M)

The target in assay [2] is T6, wild-type PTP1B catalytic domain (amino acids 1-321) (human) (UniProt P18031).
T6 sequence: T1 sequence (P18031 1-321 R24M) with M24R

Assay [3] has as its target T6, wild-type PTP1B catalytic domain (amino acids 1-321) (human). The source holds these as a separate data set.
The target of assay [4] is T7, R47E PTP1B catalytic domain (amino acids 1-321) (human) (UniProt P18031).
T7 sequence: T1 sequence (P18031 1-321 R24M) with M24R, R47E

Assay [5] concerns the target T8, PTP-PEST catalytic domain (aa 5-300), GST fusion (human) (UniProt Q05209).
T8 sequence: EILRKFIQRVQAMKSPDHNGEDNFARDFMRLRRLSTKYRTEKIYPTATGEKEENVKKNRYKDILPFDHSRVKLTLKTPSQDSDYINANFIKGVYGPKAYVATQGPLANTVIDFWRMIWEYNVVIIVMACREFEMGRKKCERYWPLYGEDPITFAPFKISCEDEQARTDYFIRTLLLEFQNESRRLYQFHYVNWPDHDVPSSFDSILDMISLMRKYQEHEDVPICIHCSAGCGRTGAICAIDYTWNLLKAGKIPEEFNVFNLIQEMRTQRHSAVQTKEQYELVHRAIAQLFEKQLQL

The target in assay [6] is T9, HePTP (aa 22-335), GST fusion (human) (UniProt P35236).
T9 sequence: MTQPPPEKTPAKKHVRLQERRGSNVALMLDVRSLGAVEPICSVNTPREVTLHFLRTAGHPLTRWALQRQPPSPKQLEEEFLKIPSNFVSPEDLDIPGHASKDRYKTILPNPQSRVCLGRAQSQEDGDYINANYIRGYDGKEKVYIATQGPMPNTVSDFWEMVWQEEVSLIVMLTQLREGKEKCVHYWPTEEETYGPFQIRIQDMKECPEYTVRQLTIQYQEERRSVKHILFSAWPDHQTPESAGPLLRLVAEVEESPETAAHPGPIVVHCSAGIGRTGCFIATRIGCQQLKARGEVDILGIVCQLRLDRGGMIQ

Changes are numbered by the printed parent chain. Where two headings read alike, the source gives them in different places. Square brackets hold non-standard residues; d marks the D form. pY = N[C@@H](Cc1ccc(OP(=O)(O)O)cc1)C(=O)O

By Km is commonly meant the substrate concentration at which the rate is half of its maximum. By kcat is commonly meant the number of substrate molecules converted per active site and unit of time at saturation. Regarding `O=[N+]([O-])c1ccc(OP(=O)(O)O)cc1` [pNPP, p-nitrophenyl phosphate, reference compound], on R24M PTP1B (R24M PTP1B aa 1–321, pH 7.4), the Km is 3 ± 0.1 µM, the kcat turned out to be 17 ± 1 s⁻¹ and the “kcat/KM x 10^7” value is 0.00057 x 10^7 M^−1 s^−1. Also, on R24M PTP1B (ratio of kcat/KM, WT over R24M PTP1B (fold reduction by the mutation)), the WT/R24M came out at 1.2. Besides, the “k of initial phase” value at PTPD1 was above 100 s⁻¹. On R47E PTP1B (R47E PTP1B aa 1–321, pH 7.4), the Michaelis constant (Km) worked out at 2800 ± 300 µM, the kcat was determined as 16 ± 1 s⁻¹ and the “kcat/KM x 10^7” value was 0.00057 x 10^7 M^−1 s^−1. In addition, the WT/R47E on R47E PTP1B (ratio of kcat/KM, WT over R47E PTP1B (fold decrease by the mutation)) was 1.2. The “kcat/KM x 10^7” value on PTP1B is reported as 0.00069 x 10^7 M^−1 s^−1.

B1: Ac-ASSDEpYAA-NH2 (peptide)
peptide: Ac-ASSDE[pY]AA-NH2
SMILES: CC(=O)N[C@@H](C)C(=O)N[C@@H](CO)C(=O)N[C@@H](CO)C(=O)N[C@@H](CC(=O)O)C(=O)N[C@@H](CCC(=O)O)C(=O)N[C@@H](Cc1ccc(OP(=O)(O)O)cc1)C(=O)N[C@@H](C)C(=O)N[C@@H](C)C(N)=O
Regarding B1, the KM, steady-state dephosphorylation of the pY peptide in assay [1] amounted to 3.8 µM; in assay [2], 1.9 µM; in [3], 1.8 µM; in assay [4], 32 µM.

B2: Ac-YDEDFpYDYEF-NH2 (acidic) (peptide)
peptide: Ac-YDEDF[pY]DYEF-NH2
SMILES: CC(=O)N[C@@H](Cc1ccc(O)cc1)C(=O)N[C@@H](CC(=O)O)C(=O)N[C@@H](CCC(=O)O)C(=O)N[C@@H](CC(=O)O)C(=O)N[C@@H](Cc1ccccc1)C(=O)N[C@@H](Cc1ccc(OP(=O)(O)O)cc1)C(=O)N[C@@H](CC(=O)O)C(=O)N[C@@H](Cc1ccc(O)cc1)C(=O)N[C@@H](CCC(=O)O)C(=O)N[C@@H](Cc1ccccc1)C(N)=O
Turning to B2, the results for the KM, steady-state dephosphorylation of the pY peptide in [5] and in [6] were 2.2 µM and 280 µM, respectively.

The record behind these values is publication PMC3954597 (Biochemistry, 2014).
